From PubChem
TAAR1 ag: agonists of human TAAR1 | Q96RJ0 | CHO RD-HGA16 TAAR1, Fluo-8 calcium fluorescence; vehicle wells 0%, saturating PEA agonist 100% | activation, % at 3 µM | 0.99% of 360,000 active;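 active means activation above the mean activation of all test compounds in the run plus 3 SD, cut at about 38% in these data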
Target sequence (Q96RJ0 whole entry, looked up): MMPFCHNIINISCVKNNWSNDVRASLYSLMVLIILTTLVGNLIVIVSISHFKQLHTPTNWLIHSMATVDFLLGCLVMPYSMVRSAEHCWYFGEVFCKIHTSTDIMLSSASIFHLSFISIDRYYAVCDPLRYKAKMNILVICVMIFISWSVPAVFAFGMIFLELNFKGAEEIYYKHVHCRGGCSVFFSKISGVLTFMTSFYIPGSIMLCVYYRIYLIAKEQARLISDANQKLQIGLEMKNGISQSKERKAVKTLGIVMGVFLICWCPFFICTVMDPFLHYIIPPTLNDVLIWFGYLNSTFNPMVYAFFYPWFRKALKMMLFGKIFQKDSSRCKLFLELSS
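Test system: RD-HGA16 (CHO) cells co-expressing Gα16 and hTAAR1; dosing: one-point dosing at 3 µM (nominal); timing: 17-24 h seeding, 75 min 37 °C dye, 30 min RT; signal: kinetic Fluo-8 calcium fluorescence; read-out basis: % activation relative to PEA EC100 response; controls: DMSO and PEA EC100; replicates: n 1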
GPR7 antagonist: human neuropeptides B/W receptor 1 antagonism; 1.1% of 290,000 active; inhibition, % at 4.4 µM; GPR7-expressing cells, fluorescence antagonist assay; AID 1861; P48145; in the data active means inhibition above about 16%, passing the limit was not always enough;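 further: cells stimulated with the agonist NPW; 0% = agonist with vehicle and 100% = vehicle without agonist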
TAAR1 antag: antagonists of human TAAR1 | Q96RJ0 | CHO RD-HGA16 TAAR1, Fluo-8 calcium fluorescence, antagonist | inhibition, % at 3 µM | 1.5% of 360,000 active | AID 624466;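 active means inhibition above a per-plate cutoff, the mean inhibition of test compounds on that plate plus 3 SD, cut at about 49% in these data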;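 further: 0% = DMSO plus EC80 beta-PEA response and 100% = DMSO alone without agonist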
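Material: RD-HGA16 CHO cells with stable hTAAR1 and Gα16; Dosing: single nominal final test compound concentration of 3 µM; Schedule: seeding 17-24 h prior, 75-min 37 °C, 30-min RT dye loading; Detection: kinetic Fluo-8 calcium fluorescence measurement; Measure: % inhibition from peak post-agonist over basal fluorescence ratio; Benchmarks: vehicle and agonist controls.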
CHO parental Ca: counter-screen: ATP calcium response change in parental CHO cells. parental CHO-K1, ATP-induced calcium, Fluo-8 fluorescence. inhibition, % at 5.6 µM. 0.63% of 330,000 active;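 active means inhibition above that plate's mean sample inhibition plus 3 SD, cut at about 26% in these data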;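 further: 0% = ATP-challenged DMSO wells and 100% = DMSO wells without ATP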
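Material – parental CHO cells · Reagent – ATP stimulus · Compound – single nominal dose of 5.6 µM per compound · Detection – Fluo-8 fluorescence · Read-out basis – percent inhibition of calcium signal · Controls – ATP-challenged DMSO wells low, unchallenged DMSO wells high · Repeats – no replicates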
OX1R antag-1: antagonists of human orexin 1 receptor. CHO/OX1R cells, Fluo-8 calcium fluorescence, orexin A. O43613. inhibition, % at 5 µM. 0.43% of 330,000 active;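 active means inhibition above its plate's threshold, mean inhibition of all tested compounds on the plate plus 3 SD, cut at about 37% in these data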;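 further: 0% = orexin A challenge wells and 100% = SB-334867-A antagonist wells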
Target sequence (O43613 whole entry, looked up): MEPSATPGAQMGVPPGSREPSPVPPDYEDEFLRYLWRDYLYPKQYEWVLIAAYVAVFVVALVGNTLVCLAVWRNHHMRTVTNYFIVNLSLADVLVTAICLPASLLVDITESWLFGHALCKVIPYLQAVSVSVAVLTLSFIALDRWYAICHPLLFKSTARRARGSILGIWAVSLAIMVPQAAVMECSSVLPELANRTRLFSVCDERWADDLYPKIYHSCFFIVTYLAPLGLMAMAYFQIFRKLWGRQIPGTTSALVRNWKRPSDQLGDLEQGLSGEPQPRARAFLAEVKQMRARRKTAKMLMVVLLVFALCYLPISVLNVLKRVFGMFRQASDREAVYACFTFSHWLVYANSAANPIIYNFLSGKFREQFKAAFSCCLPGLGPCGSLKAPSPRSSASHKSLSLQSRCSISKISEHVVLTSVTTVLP
OX1R antag-2: blocks the human orexin 1 receptor; inhibition, % at 6.6 µM; OX1R-expressing cells, FRET antagonist read-out; AID 485270; 1.8% of 330,000 active; O43613; in the data active means inhibition mostly above about 38%, no sharp cut-off; inactive means mostly below about 40%;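 further: 0% = agonist challenge alone and 100% = reference antagonist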
TAAR1 nonsel count: nonselective antagonism, TAAR1 counter-screen; inhibition, % at 3 µM; shares compounds with TAAR1 antag; counterscreen cell line, calcium fluorescence, antagonist mode; 77% of 2,400 active; in the data active means inhibition above about 22%;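 further: CHO-Ga16 host cells stimulated with ATP at an EC80 level; 0% = agonist EC80 plus vehicle and 100% = vehicle without agonist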
TAAR1 ant conf: confirmation of human TAAR1 antagonists; shares compounds with TAAR1 antag; inhibition, % at 3 µM; TAAR1-expressing cells, fluorescence antagonist read-out; 40% of 2,400 active; in the data active means inhibition above about 49%;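 further: CHO-Ga16 host cells challenged with agonist PEA near its EC80; 0% = agonist at EC80 plus vehicle and 100% = vehicle with no agonist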
Ga16 ag counter: nonselective Ga16 agonist in TAAR1 antagonist counter-screen; shares compounds with TAAR1 antag; Ga16-expressing cells, calcium fluorescence, agonist counterscreen; activation, % at 3 µM; 18% of 2,400 active; in the data active means activation above about 12%;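 further: 0% = vehicle wells and 100% = saturating stimulus response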
TAAR1 ag counter: counter-screen for human TAAR1 antagonists: TAAR1 agonists; shares compounds with TAAR1 antag; hTAAR1 cell line, fluorescence activation, agonist mode; activation, % at 3 µM; 2% of 2,400 active; AID 651955; in the data active means activation above about 37%;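 further: CHO cells stably expressing TAAR1 with calcium dye readout; 0% = DMSO vehicle and 100% = full agonist response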
Numbers without * were called inactive; nt = no result given. Most compounds without a hit are left out; they make up all but 4.6% or so of the library.

SMILES	TAAR1 ag	GPR7 antagonist	TAAR1 antag	CHO parental Ca	OX1R antag-1	OX1R antag-2	TAAR1 nonsel count	TAAR1 ant conf	Ga16 ag counter	TAAR1 ag counter
COc1ccc(S(=O)(=O)N2CC(C)N(C(=O)N(C)C)C2C)cc1 (stereo not given)	4.6	-6.6	-21.8	-13.6	-13.2	5.2	nt	nt	nt	nt
COc1ccc(CC(=O)Nc2ccc(-c3nnc(-c4ccccc4)o3)cc2)cc1OC	nt	-1.2	nt	-11.0	-6.9	10.0	nt	nt	nt	nt
COc1cccc(N2CCN(C(=O)CC(C)(C)CC3=NS(=O)(=O)c4ccccc4N3)CC2)c1	16.5	-6.4	71.6*	15.1	-1.2	12.4	35.9*	58.6*	13.6*	15.7
Nn1cnc2cc3ccccc3cc2c1=O	-0.7	-5.6	-5.4	-9.4	-12.1	14.8	nt	nt	nt	nt
CCc1ccc(/C=N\NC(=O)c2ccc(Br)o2)s1	-0.8	-10.7	6.2	-7.5	-14.1	36.0	nt	nt	nt	nt
CNc1cnc(-c2ccccc2OC)cn1	-0.1	nt	-20.8	nt	nt	nt	nt	nt	nt	nt
N#C/C(=C\Nc1ccccc1O)c1nc2ccccc2o1	8.9	0.9	87.4*	18.2	23.2	37.3	48.2*	73.4*	10.3	13.4
C[C@@H](C(=O)Nc1ccc2ccccc2c1)[C@H]1C[C@]1(C)[C@H](NC(=O)OCc1ccccc1)c1ccccc1	1.9	-0.1	7.7	-18.8	-52.7	12.6	nt	nt	nt	nt
O=C(O)CSCc1cnn(-c2ccccc2)c1-n1cccc1	3.4	-5.8	-14.1	-2.0	-2.8	7.7	nt	nt	nt	nt
COc1ccc(Cl)cc1NC(=O)C(OC)c1ccccc1 (stereo not given)	2.9	5.1	-4.7	15.3	-15.4	6.9	nt	nt	nt	nt
CC(=O)c1cccc(NC(=O)c2cccc3c(-c4cccnc4)coc23)c1	17.0	nt	75.2*	nt	nt	nt	30.6*	52.0*	11.2	10.2
CC(=O)c1cccc(NC(=O)c2cccc(S(=O)(=O)N3CCOCC3)c2)c1	0.9	-2.9	-2.6	-15.7	-7.4	8.7	nt	nt	nt	nt
CC(C)Oc1ccccc1-c1cc(C(=O)N/N=C/c2cccnc2)c2ccccc2n1	9.3	-24.3	49.6*	-27.1	-23.4	19.5	20.8	30.3	6.3	4.6
Cc1cccc(OCCCN2C(=O)C(=O)c3cc(C)ccc32)c1	-3.6	13.6	-24.5	-7.8	-0.6	9.5	nt	nt	nt	nt
CC(=O)c1ccc(NC(=O)N2CCCC(C(=O)c3ccc4c(c3)OCO4)C2)cc1 (stereo not given)	9.5	-7.6	48.8*	-8.2	-32.9	18.3	22.5*	34.8	10.5	10.6
Cc1cc(Cl)ccc1OCC(=O)NNC(=O)c1cccs1	0.5	-13.2	-12.0	-20.7	-16.4	-3.1	nt	nt	nt	nt
Cc1sc(NC(=O)c2ccco2)c(C(c2cccnc2)N2CCN(CCO)CC2)c1C (stereo not given)	2.3	-10.2	-3.6	-16.9	-25.3	0.9	nt	nt	nt	nt
O=C(/C=C(\Nc1ccc(F)cc1)c1ccccc1)c1ccccc1	-1.1	nt	18.6	nt	nt	nt	nt	nt	nt	nt
COc1cc(C(=O)N(C)CC(=O)Nc2cccc(F)c2)ccc1OCc1ccccc1	3.1	nt	-15.4	-13.8	-14.9	5.4	nt	nt	nt	nt
CCCN(CC1CC1)C(=O)COC(=O)c1ccc2c(c1)C(=O)N(c1ccc(OCC)cc1)C2=O	33.5	-9.6	54.6*	-12.9	-2.5	18.2	30.4*	40.4	7.5	6.4
COc1ccc2cc(-c3cc(C(=O)OCC(=O)NC4CCS(=O)(=O)C4)c4ccccc4n3)ccc2c1 (stereo not given)	16.1	-1.9	58.9*	-1.1	25.9	51.8	40.9*	51.4*	11.8*	9.3
C=CC[C@H](CC(=O)N(CCO)Cc1ccccc1)C(=O)N[C@@H](COC(=O)[C@@H](CC=C)CC(=O)OC(C)(C)C)Cc1c[nH]c2ccccc12	22.3	nt	68.3*	-6.3	15.1	0.7	32.4*	48.2	7.2	3.0
COc1ccc2[nH]c(=O)c(CN(CC3CCCO3)S(=O)(=O)c3ccccc3F)cc2c1 (stereo not given)	22.8	-11.6	63.2*	-24.3	-29.4	23.9	26.1*	42.8	9.7	16.5
COC(=O)c1cc(Nc2cc(C)c3c(O)cccc3n2)cc(C(=O)OC)c1	8.6	-19.2	63.4*	-12.6	-24.9	27.3	23.9*	36.7	5.2	15.4
COc1ccc(-c2cnn3c4c(c(C)nc23)CCN4C(C)C)cc1OC	3.1	-11.5	6.5	-3.2	-14.3	15.8	nt	nt	nt	nt
SMILES	TAAR1 ag	GPR7 antagonist	TAAR1 antag	CHO parental Ca	OX1R antag-1	OX1R antag-2	TAAR1 nonsel count	TAAR1 ant conf	Ga16 ag counter	TAAR1 ag counter
C[C@H](NC(=O)c1nc[nH]c1C(=O)NCC(=O)OCc1ccccc1)C(=O)OCc1ccccc1	12.2	-2.9	70.7*	-4.6	-11.0	9.4	36.3*	61.6*	6.2	5.9
O=C(Nc1ccc(OCC(F)(F)C(F)F)c(C(F)(F)F)c1)c1ccccc1	5.4	-2.0	35.5	4.8	-7.1	19.7	nt	nt	nt	nt
Cc1cccc(NC(=O)C2(c3ccccc3)CCOCC2)c1	2.5	-10.5	-2.3	-13.5	-6.0	14.8	nt	nt	nt	nt
CN(CC(=O)Nc1ccc(F)cc1)C(=O)COC(=O)c1cc(S(=O)(=O)N(C)C)ccc1N1CCCC1	0.2	nt	-3.1	-10.6	-38.4	15.5	nt	nt	nt	nt
O=C(C1CC(=O)N(c2ccccc2)C1)N1CCN(c2ccccc2F)CC1 (stereo not given)	0.8	-12.7	-14.8	-9.9	-17.5	16.4	nt	nt	nt	nt
Cc1cc(C(=O)COC(=O)c2nccnc2N)c(C)n1C	-3.1	-9.7	105.4*	-9.7	-19.4	70.4	10.8	6.6	-1.1	-1.9
CN(C)c1ccc(C(C(=O)NC2CCCCC2)N(Cc2ccco2)C(=O)c2snc(C(N)=O)c2N)cc1 (stereo not given)	14.9	-13.2	58.3*	-8.1	-21.3	13.2	31.2*	53.0*	7.7	12.1
Cc1cc(C(=O)NCCN2C(=O)S/C(=C\c3cccs3)C2=O)ccc1[N+](=O)[O-]	11.5	-1.9	57.2*	2.4	-6.0	53.4	37.6*	47.0	10.1	6.5
CCOC(=O)CSc1c(-c2ccc(Cl)cc2)[nH]c2ccccc12	-0.1	-11.4	37.5	3.0	-33.2	25.5	nt	nt	nt	nt
CN(C(=O)c1sc2nc(N3CCOCC3)c3c(c2c1N)CCCC3)c1ccccc1	7.6	-4.1	58.8*	-19.6	-28.2	37.6	19.3	35.2	7.7	11.7
O=C(NNC(=O)c1ccc(-n2cncn2)c([N+](=O)[O-])c1)c1cccc(Cl)c1	2.4	nt	7.8	-3.2	-10.3	31.7	nt	nt	nt	nt
COc1cc(/C=N/NC(=O)c2cc(-c3cccc(OC(C)C)c3)nc3ccccc23)ccc1O	1.0	nt	53.6*	-49.1	-36.0	12.4	15.8	48.0	3.9	11.3
